Screens (PubChem)
Most compounds without a hit are left out; they make up all but 4.6% or so of the library.
Rtt109 Vps75: inhibitors of C. albicans Rtt109/Vps75 HAT, primary screen, biochemical, ThioGlo CoA-SH fluorescence, plate reader | Histone acetyltransferase RTT109 (Candida albicans (strain SC5314 / ATCC MYA-2876)), … | purified Rtt109/Vps75, 4 h | inhibition, % at 34.9 µM | 330,000 compounds, 0.16% hits;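 active = inhibition of at least 50% in every replicate; inconclusive = best replicate reaches 50% inhibition but some replicates fall short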
UCH37 DUB inh: inhibitors of human UCH37 deubiquitinase, primary screen, biochemical, Ub-AMC cleavage, fluorescence; Ubiquitin carboxyl-terminal hydrolase isozyme L5 (Homo sapiens), Q9Y5K5; AID 588478, 2011; inhibition, % (test concentration not listed); 330,000 compounds, 0.33% hits; purified proteasome/UCH37;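 active = mean inhibition over replicate wells above about 20%, limit read from the data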
Target sequence (Q9Y5K5 whole entry, looked up): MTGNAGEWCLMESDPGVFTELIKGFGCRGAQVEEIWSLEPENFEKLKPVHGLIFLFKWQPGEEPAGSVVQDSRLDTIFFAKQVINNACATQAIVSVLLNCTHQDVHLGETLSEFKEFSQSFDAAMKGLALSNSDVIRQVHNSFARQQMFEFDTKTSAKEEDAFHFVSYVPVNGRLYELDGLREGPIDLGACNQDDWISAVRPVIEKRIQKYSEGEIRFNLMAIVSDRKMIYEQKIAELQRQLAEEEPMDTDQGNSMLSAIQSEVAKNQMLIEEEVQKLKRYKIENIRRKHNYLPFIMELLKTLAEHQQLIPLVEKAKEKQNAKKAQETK
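system = Proteasome-associated human UCH37 deubiquitinase | amount = 0.15 nM proteasome as dispensed | medium = pH 7.4 Tris-HCl (50 mM) with ovalbumin, ATP-MgCl2, DTT | incubation = 30 min preincubation with enzyme, 25 min cleavage at room temperature | detection = AMC fluorescence 355/460 nm | read-out basis = percent inhibition | controls = no-proteasome and no-compound wells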
FAS-TE inh: FAS thioesterase domain inhibitors, primary screen, biochemical, fluorescence intensity, uHTS; Fatty acid synthase (Homo sapiens), P49327; 360,000 compounds, 0.67% hits; recombinant FAS-TE, OMFH fluorogenic substrate, fluorescence endpoint; inhibition, % at 15 µM; AID 602261, 2012;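 active = compounds whose normalised, plate-corrected inhibition of enzyme fluorescence in the single-dose primary screen is 50% or more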
ALR inh: inhibitors of human ALR sulfhydryl oxidase, primary screen, biochemical, H2O2 detection, HRP-luminol luminescence, single point; FAD-linked sulfhydryl oxidase ALR (Homo sapiens), P55789; purified ALR, DTT oxidation; inhibition, % (concentration not given with the values); 290,000 compounds, 3.8% hits; AID 485317, 2010;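 active = mean replicate inhibition above about 79%, with every replicate also reaching it, limit read from the data; inconclusive = only one of the two criteria met; inactive = mean below limit and not every replicate reaching it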
Target sequence (P55789 whole entry, looked up): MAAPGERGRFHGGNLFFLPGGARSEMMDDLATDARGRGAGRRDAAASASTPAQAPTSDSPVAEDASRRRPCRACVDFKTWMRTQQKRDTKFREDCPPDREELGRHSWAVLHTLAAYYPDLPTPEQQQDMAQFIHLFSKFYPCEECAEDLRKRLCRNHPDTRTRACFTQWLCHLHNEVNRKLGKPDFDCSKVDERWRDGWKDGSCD
M18AAP inhibitor: PfM18AAP inhibitors, malaria aminopeptidase, primary screen, biochemical, QFRET, recombinant enzyme; M18 aspartyl aminopeptidase (Plasmodium falciparum 3D7); H-Glu-NHMec fluorogenic cleavage; inhibition, % at 7.35 µM; 290,000 compounds, 1.2% hits;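 active = inhibition above the campaign mean inhibition over all tested compounds plus 3 SD, cut at about 28% in these data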
HDAC3 inhib: HDAC3 deacetylase inhibitors, primary screen, biochemical, fluorescence, cell-free homogeneous; Histone deacetylase 3 (Homo sapiens), O15379; recombinant HDAC3, fluorogenic peptide/trypsin coupled; inhibition, % at 8.3 µM; 320,000 compounds, 0.15% hits; in the data active = inhibition above about 26%, passing the limit was not always enough; inconclusive = no clear call, values can overlap the other calls
Large screens that a line does not name were inactive.

CN=c1scc(-c2cccs2)n1/N=C/c1ccccc1O	ALR inh 87 (no result: UCH37 DUB inh)
C=CCOC(=O)COc1ccc2c(C)c(C)c(=O)oc2c1	none
CCOc1ccc(OCc2cccc(C(=O)NN=Cc3cccnc3)c2)cc1	none (no result: Rtt109 Vps75, FAS-TE inh, ALR inh, M18AAP inhibitor, HDAC3 inhib)
CCOc1cc(/C=C(\C#N)C(=O)Nc2cccc(C(=O)O)c2)ccc1OCc1ccccc1Cl	none (no result: UCH37 DUB inh)
C/C(C=NNC(=O)c1sc(N)nc1C)=C\c1ccccc1	none (no result: Rtt109 Vps75, FAS-TE inh, ALR inh, M18AAP inhibitor, HDAC3 inhib)
N#Cc1ccc(Oc2ccc(-c3cnc4ccccc4n3)cc2)cc1C#N	none
O=C(CSc1ccccc1)NN=Cc1ccccc1O	none (no result: Rtt109 Vps75, FAS-TE inh, ALR inh, M18AAP inhibitor, HDAC3 inhib)
COCCCNC(=S)N/N=C/c1ccc(O)cc1	ALR inh 99.5 (no result: UCH37 DUB inh)
COc1cc(-c2nc(CN3CCCCC3CCNC(C)=O)c(C)o2)ccc1F (stereo unspecified)	none (no result: HDAC3 inhib)
O=C1CCC/C(=N\NC(=O)c2ccc(NS(=O)(=O)c3ccc(Br)cc3)cc2)C1	M18AAP inhibitor 30.1 (no result: UCH37 DUB inh)
COc1cccc(CNc2nc3ccccc3n2CCN2CCCCC2)c1OC	ALR inh 99
c1ccc(C2CSc3ccccc3N2)cc1 (stereo unspecified)	M18AAP inhibitor 41
COC(=O)c1cc(NC(=O)CSC2=NCCS2)cc(C(=O)OC)c1	ALR inh 98.2
COc1ccc([N+](=O)[O-])cc1NC(=O)CC1SC(=Nc2cccc(C)c2C)N(N=Cc2cccc(OC)c2OC)C1=O (stereo unspecified)	none (no result: Rtt109 Vps75, FAS-TE inh, ALR inh, M18AAP inhibitor, HDAC3 inhib)
CCOc1ccc(CCNC(=O)CCS(=O)(=O)c2ccc(OC)cc2)cc1OCC	UCH37 DUB inh 30
COc1ccc(C=Nn2c(SC)nnc(C(C)(C)C)c2=O)cc1OC	none (no result: Rtt109 Vps75, FAS-TE inh, ALR inh, M18AAP inhibitor, HDAC3 inhib)
O=C(CSc1nnc(-c2ccc3c(c2)OCCO3)o1)N1CCCC1	ALR inh 99.3
O=C(/C=C/c1ccc(Br)cc1)c1ccco1	M18AAP inhibitor 29 (no result: HDAC3 inhib)
CC(C)C(=O)N(c1cc2sc(=O)oc2c2ccccc12)S(=O)(=O)c1cccs1	none
O=C(NN=Cc1ccc(OC(=O)c2cccc(Br)c2)cc1)c1cccnc1	none (no result: Rtt109 Vps75, FAS-TE inh, ALR inh, M18AAP inhibitor, HDAC3 inhib)
COc1ccccc1CNC(=O)CSc1ccc(-c2cccc([N+](=O)[O-])c2)nn1	ALR inh 83.9
CCCCNC(=O)CC(C(=O)N1CCc2ccccc21)n1ccnc1 (stereo unspecified)	none
Clc1ccc(NCc2cccnc2)cc1	ALR inh 99.1
CC1(C)CC(=O)C(C=NCCc2ccc(O)cc2)=C(O)C1	ALR inh 96
O=C1CC[C@@H](O)CCN1CC[C@H](Sc1ccccc1)c1ccccc1	none
COc1cc(/C=N/Nc2ccccn2)ccc1O	ALR inh 97.4 (no result: UCH37 DUB inh)
COc1cc(/C=N/NS(=O)(=O)c2ccc3ccccc3c2)ccc1OCCN1CCOCC1	ALR inh 98.7 (no result: UCH37 DUB inh)
NC(=O)c1ccc(CSc2nc3ccccc3s2)cc1	ALR inh 92
CCCNC(=S)Nc1ccc(Nc2ccccc2)cc1	ALR inh 99
O=C(/C=C/c1cccc([N+](=O)[O-])c1)N1CCOCC1	none
Cc1cccc(-n2c(CNC(=O)c3ccc(S(=O)(=O)N4CCCCC4)cc3)n[nH]c2=S)c1	none
CC1=C(C)C(=NOS(=O)(=O)c2ccccc2)C=CC1=O	none (no result: Rtt109 Vps75, FAS-TE inh, ALR inh, M18AAP inhibitor, HDAC3 inhib)
O=[N+]([O-])c1cc(C=Nn2cnnc2)ccc1N1CCCC1	UCH37 DUB inh 21 (no result: Rtt109 Vps75, FAS-TE inh, ALR inh, M18AAP inhibitor, HDAC3 inhib)
O=C(COc1ccc(Cl)cc1)NNC(=O)CSc1nncs1	M18AAP inhibitor 28.9
O=C(CSc1nc2[nH]c(=O)cc(O)c2s1)Nc1cc(Cl)cc(Cl)c1	ALR inh 99
CC(C)OP(=O)(OC(C)C)C(O)c1ccc(N(C)C)cc1 (stereo unspecified)	ALR inh 97.3
O=C(CSc1nc(=O)n(CCCN2CCOCC2)c2c1CCC2)Nc1cccc(F)c1	ALR inh 97 (no result: M18AAP inhibitor)
Cc1ccc2nc(SCC(=O)NN=Cc3ccc(C(=O)O)cc3)cc(C)c2c1	none (no result: Rtt109 Vps75, FAS-TE inh, ALR inh, M18AAP inhibitor, HDAC3 inhib)
O=C(CN1CCCCC1)Nc1ccc(S(=O)(=O)N2CCCCCC2)cc1	none
CN(C)c1ccc(C(O)P(=O)(OC2CCCCC2)OC2CCCCC2)cc1 (stereo unspecified)	ALR inh 96.8
Cc1ccccc1CSCC(=O)NCc1ccco1	ALR inh 88 (no result: Rtt109 Vps75)
Cc1ccc(S(=O)(=O)NNC(=O)NC23CC4CC(CC(C4)C2)C3)cc1	ALR inh 94
CCOC(=O)C=c1sc(=Cc2ccc3cc(OC)ccc3c2)c(=O)n1CC(=O)NCc1ccc2c(c1)OCO2	none (no result: Rtt109 Vps75, FAS-TE inh, ALR inh, M18AAP inhibitor, HDAC3 inhib)
CCOc1ccc(-c2nc(CSCC(=O)NC3CC3)c(C)o2)cc1	ALR inh 99
Cc1cc(=O)[nH]c(NN=CC(C)c2ccccc2)n1 (stereo unspecified)	none (no result: Rtt109 Vps75, FAS-TE inh, ALR inh, M18AAP inhibitor, HDAC3 inhib)
C[C@@H](OC(=O)N(C)Cc1ccccc1)[C@H]1O[C@]2(C)CCCC[C@H]1O2	UCH37 DUB inh 30 (no result: M18AAP inhibitor)
